According to ChEMBL document CHEMBL3352152, “Indolylmethylene benzo[h]thiazolo[2,3-b]quinazolinones: synthesis, characterization and evaluation of anticancer and antimicrobial activities” (Bioorg Med Chem Lett, 2014):
One block for each molecule: values may come before it.

How the values were obtained:
Staphylococcus aureus [1] = assay: Antibacterial activity against Staphylococcus aureus MTCC 96 at 30 ug/ml after 24 hrs by agar well diffusion assay; format: functional; details: MTCC 96, 24 h, read-out: IZ
In short: (§1)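 Agar well diffusion screen run in vitro against a bacterial panel: S. aureus and S. pyogenes (Gram-positive), P. aeruginosa and K. pneumoniae (Gram-negative). Streptomycin served as the reference standard drug.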

Pseudomonas aeruginosa [2] = assay: Antibacterial activity against Pseudomonas aeruginosa MTCC 4673 at 30 ug/ml after 24 hrs by agar well diffusion assay; format: functional; details: MTCC 4673, 24 h, read-out: IZ
In short: (§2)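 Agar well diffusion screen against the two Gram-positive strains (S. aureus, S. pyogenes) and the two Gram-negative strains (P. aeruginosa, K. pneumoniae). Streptomycin was the reference drug. Activity was read as zone of inhibition (mm).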

Streptococcus pyogenes [3] = assay: Antibacterial activity against Streptococcus pyogenes MTCC 1926 at 30 ug/ml after 24 hrs by agar well diffusion assay; format: functional; details: MTCC 1926, 24 h, read-out: IZ; in short: as §2
Klebsiella pneumoniae [4] = assay: Antibacterial activity against Klebsiella pneumoniae MTCC 109 at 30 ug/ml after 24 hrs by agar well diffusion assay; format: functional; details: MTCC 109, 24 h, read-out: IZ; in short: as §1
Streptococcus pyogenes [5] = assay: Antibacterial activity against Streptococcus pyogenes MTCC 1926 at 150 ug/ml after 24 hrs by agar well diffusion assay; format: functional; details: MTCC 1926, 24 h, read-out: IZ; in short: as §2
Pseudomonas aeruginosa [6] = assay: Antibacterial activity against Pseudomonas aeruginosa MTCC 4673 at 150 ug/ml after 24 hrs by agar well diffusion assay; format: functional; details: MTCC 4673, 24 h, read-out: IZ; in short: as §2
MCF7 = assay: Anticancer activity against human MCF7 cells assessed as cell viability after 48 hrs by MTT microcultured tetrazolium assay; format: functional, cell-based; details: MCF7, 48 h
In short: (§3)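 MTT-microcultured tetrazolium viability read-out in MCF-7 and HepG2 cells exposed to test samples. Surviving fraction was plotted against drug concentration to give survival curves, and IC50 was taken from these curves.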

Aspergillus parasiticus [7] = assay: Antifungal activity against Aspergillus parasiticus MTCC 8850 at 150 ug/ml after 48 hrs by agar well diffusion method; format: functional; details: MTCC 8850, 48 h, read-out: IZ
In short: (§4)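 Antifungal screen by agar well diffusion against C. albicans, C. glabrata, A. niger and A. parasiticus. Clotrimazole was the standard drug. Activity was recorded as zone of inhibition (ZOI, mm).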

Aspergillus niger [8] = assay: Antifungal activity against Aspergillus niger MTCC 282 at 150 ug/ml after 48 hrs by agar well diffusion method; format: functional; details: MTCC 282, 48 h, read-out: IZ; in short: as §4
Klebsiella pneumoniae [9] = assay: Antibacterial activity against Klebsiella pneumoniae MTCC 109 at 150 ug/ml after 24 hrs by agar well diffusion assay; format: functional; details: MTCC 109, 24 h, read-out: IZ; in short: as §2
Nakaseomyces glabratus [10] = assay: Antifungal activity against Candida glabrata MTCC3019 at 150 ug/ml after 48 hrs by agar well diffusion method; format: functional; details: MTCC3019, 48 h, read-out: IZ; in short: as §4
Staphylococcus aureus [11] = assay: Antibacterial activity against Staphylococcus aureus MTCC 96 at 150 ug/ml after 24 hrs by agar well diffusion assay; format: functional; details: MTCC 96, 24 h, read-out: IZ; in short: as §2
Candida albicans [12] = assay: Antifungal activity against Candida albicans MTCC 183 at 150 ug/ml after 48 hrs by agar well diffusion method; format: functional; details: MTCC 183, 48 h, read-out: IZ; in short: as §4
HepG2 = assay: Anticancer activity against human HepG2 cells assessed as cell viability after 48 hrs by MTT microcultured tetrazolium assay; format: functional, cell-based; details: HepG2, 48 h; in short: as §3
Aspergillus parasiticus [13] = assay: Antifungal activity against Aspergillus parasiticus MTCC 8850 at 30 ug/ml after 48 hrs by agar well diffusion method; format: functional; details: MTCC 8850, 48 h, read-out: IZ; in short: as §4
Candida albicans [14] = assay: Antifungal activity against Candida albicans MTCC 183 at 30 ug/ml after 48 hrs by agar well diffusion method; format: functional; details: MTCC 183, 48 h, read-out: IZ; in short: as §4
Aspergillus niger [15] = assay: Antifungal activity against Aspergillus niger MTCC 282 at 30 ug/ml after 48 hrs by agar well diffusion method; format: functional; details: MTCC 282, 48 h, read-out: IZ; in short: as §4
Nakaseomyces glabratus [16] = assay: Antifungal activity against Candida glabrata MTCC3019 at 30 ug/ml after 48 hrs by agar well diffusion method; format: functional; details: MTCC3019, 48 h, read-out: IZ; in short: as §4

Compound: CN[C@@H]1[C@H](O[C@H]2[C@H](O[C@H]3[C@H](O)[C@@H](O)[C@H](N=C(N)N)[C@@H](O)[C@@H]3N=C(N)N)O[C@@H](C)[C@]2(O)C=O)O[C@@H](CO)[C@H](O)[C@H]1O [STREPTOMYCIN]
zone of inhibition at 30 µg/mL (Staphylococcus aureus [1]): 22 mm
zone of inhibition at 30 µg/mL (Pseudomonas aeruginosa [2]): 20 mm
zone of inhibition at 30 µg/mL (Streptococcus pyogenes [3]): 21 mm
zone of inhibition at 30 µg/mL (Klebsiella pneumoniae [4]): 22 mm

IC50 (MCF7): 8.96 µM
IC50 (HepG2): 22.1 µM
Compound: COc1ccc2c(c1)CCC1=C2N=c2s/c(=C\c3c[nH]c4ccc(Br)cc34)c(=O)n2C1c1ccc(F)cc1 (stereo not drawn)
zone of inhibition at 150 µg/mL (Streptococcus pyogenes [5]): 8 mm
zone of inhibition at 150 µg/mL (Pseudomonas aeruginosa [6]): 22 mm
zone of inhibition at 150 µg/mL (Aspergillus parasiticus [7]): 8 mm
zone of inhibition at 150 µg/mL (Aspergillus niger [8]): 8 mm
zone of inhibition at 150 µg/mL (Klebsiella pneumoniae [9]): 18 mm
zone of inhibition at 150 µg/mL (Nakaseomyces glabratus [10]): 10 mm
zone of inhibition at 150 µg/mL (Staphylococcus aureus [11]): 22 mm
zone of inhibition at 150 µg/mL (Candida albicans [12]): 8 mm

Compound: Clc1ccccc1C(c1ccccc1)(c1ccccc1)n1ccnc1 [CLOTRIMAZOLE]
zone of inhibition at 30 µg/mL (Aspergillus parasiticus [13]): 20 mm
zone of inhibition at 30 µg/mL (Candida albicans [14]): 24 mm
zone of inhibition at 30 µg/mL (Aspergillus niger [15]): 20 mm
zone of inhibition at 30 µg/mL (Nakaseomyces glabratus [16]): 22 mm
